T cruzi growth-1 – T. cruzi intracellular proliferation inhibitors, primary screen, cell-based, beta-gal Tulahuen parasites, NIH3T3 host, luminescence; T. cruzi beta-gal in NIH3T3, GalScreen luminescence, 90 h; AID 624255, 2012; inhibition, % at 8.34 µM; hit rate 5.9% among 77,000;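 active = mean inhibition above about 93%, with at least 55% of replicates each passing it, limit read from the data, passing the limit was not always enough; inconclusive = only one of those two conditions holds; inactive = neither condition holds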
GASC1 inh – inhibitors of GASC-1 (KDM4C) histone demethylase, primary screen, biochemical, single concentration HTS. Lysine-specific demethylase 4C (Homo sapiens), Q9H3R0. GST-KDM4C 2-372, H3K9me3 peptide, LANCE TR-FRET. inhibition, % at 12.5 µM. hit rate 0.15% among 96,000. AID 720574, 2013;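 active = mean replicate inhibition above about 25%, with at least 55% of replicates also reaching it, limit read from the data, passing the limit was not always enough; inconclusive = only one of those two conditions met; inactive = neither condition met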
Target sequence (Q9H3R0 2-372 limits assumed): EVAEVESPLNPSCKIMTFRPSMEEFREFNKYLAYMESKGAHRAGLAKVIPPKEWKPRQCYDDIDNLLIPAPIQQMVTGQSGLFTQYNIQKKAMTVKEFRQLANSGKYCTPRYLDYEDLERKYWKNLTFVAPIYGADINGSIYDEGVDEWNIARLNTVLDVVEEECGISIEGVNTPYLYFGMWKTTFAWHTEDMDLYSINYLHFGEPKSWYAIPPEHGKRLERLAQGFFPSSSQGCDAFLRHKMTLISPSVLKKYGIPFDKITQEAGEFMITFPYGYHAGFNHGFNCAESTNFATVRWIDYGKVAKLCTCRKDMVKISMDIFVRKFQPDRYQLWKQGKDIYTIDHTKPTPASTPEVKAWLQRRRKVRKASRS
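Assay system: GST-GASC-1 enzyme fragment 2-372 | Amount: 10 nM enzyme | Medium: HEPES buffer, pH 7.5, plus ascorbate | Reagent: H3K9me3 peptide substrate, Fe(II), 2-oxoglutarate | Doses: Single-point compound screen | Incubation: 30 min demethylation and 1 h detection at room temperature | Measured by: LANCE TR-FRET, excitation 340 nm, emissions 618 and 671 nm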
IDH1 R132H inh – inhibitors of IDH1 R132H reductase, primary screen, biochemical, plate reader, single point. diaphorase/resazurin fluorescence, 60 min. inhibition, % at 10 µM. hit rate 0.18% among 70,000. AID 624101, 2012; in the data active = inhibition above about 34%; inconclusive = no clear call, values can overlap the other calls; inactive = below about 11%
Target sequence (O75874 whole entry R132H): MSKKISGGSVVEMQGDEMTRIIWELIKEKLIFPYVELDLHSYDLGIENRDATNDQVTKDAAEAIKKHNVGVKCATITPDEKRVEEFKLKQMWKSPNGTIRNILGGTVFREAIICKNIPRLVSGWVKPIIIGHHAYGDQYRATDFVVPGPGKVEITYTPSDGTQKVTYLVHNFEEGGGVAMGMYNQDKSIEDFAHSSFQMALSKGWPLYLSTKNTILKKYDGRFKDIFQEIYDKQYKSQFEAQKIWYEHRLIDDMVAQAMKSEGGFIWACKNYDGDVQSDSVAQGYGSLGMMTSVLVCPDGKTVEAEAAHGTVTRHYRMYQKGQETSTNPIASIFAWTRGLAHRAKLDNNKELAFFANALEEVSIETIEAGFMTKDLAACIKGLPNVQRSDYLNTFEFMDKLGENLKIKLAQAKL
T cruzi growth-2 – T. cruzi intracellular proliferation inhibitors, confirmation, cell-based, NIH3T3 host, beta-gal parasite, luminescence, cherry-pick | shares compounds with T cruzi growth-1 | T. cruzi beta-gal in NIH3T3, GalScreen luminescence, 90 h | inhibition, % at 8.35 µM | hit rate 72% among 5,600 | AID 651739, 2012;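 active = mean replicate inhibition above about 95% and at least 55% of replicates individually reaching it, limit read from the data; inconclusive = only one of the two criteria is met; inactive = neither criterion is met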
T cruzi growth-3 – inhibitors of intracellular T. cruzi replication, confirmation, NIH3T3 host cells, beta-gal parasites, cherry-pick, set 2; shares compounds with T cruzi growth-1; T. cruzi beta-gal in NIH3T3, GalScreen luminescence, 90 h; inhibition, % at 2.09 µM; hit rate 21% among 5,600; AID 651740, 2012;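 active = mean inhibition above about 95%, with at least 55% of replicates also reaching it, limit read from the data; inconclusive = meets just one of the two conditions; inactive = meets neither condition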
NIH3T3 tox – cytotoxicity in mouse NIH/3T3 fibroblasts, confirmation, cytotoxicity control for T. cruzi proliferation inhibitor project, cell-based, cherry-pick, single point | shares compounds with T cruzi growth-1 | NIH/3T3 viability, CellTiter-Glo ATP luminescence, 90 h | cytotoxicity (signal decrease), % at 8.35 µM | hit rate 14% among 5,600 | AID 651742, 2012;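 active = mean signal decrease across replicates above about 35% based on untreated-well scatter, with enough replicates individually passing, limit read from the data; inconclusive = no rule stated though some were filed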
3T3 cytotox 2 – NIH/3T3 fibroblast cytotoxicity, confirmation, cytotoxicity control, cell-based, cherry-pick, single point, set 2 | NIH/3T3 viability, CellTiter-Glo ATP luminescence, 90 h | AID 651744, 2012 | shares compounds with T cruzi growth-1 | hit rate 56% among 5,600 | inhibition, % at 24.9 µM;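 active = mean loss of cell viability signal at or above a set limit, and enough replicates individually reaching it; inconclusive = meets only the mean limit or only the replicate share; inactive = meets neither condition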
Of the large screens only hits and unclear results are named; the others gave an inactive call (follow-up assays come after a bar, where shown). This is one part of a sample in which hits are shown more often than they occur.

COc1ccc(NC(=O)Nc2ccc3c(c2)C(=O)N([C@@H](C)CO)C[C@H](C)[C@H](CN(C)C(=O)Cc2ccccc2)OCCCC[C@H](C)O3)cc1	T cruzi growth-1 inconclusive (no result: IDH1 R132H inh) | T cruzi growth-2 112 | T cruzi growth-3 inactive | NIH3T3 tox inactive | 3T3 cytotox 2 inactive
O=C(C[C@H]1C=C[C@H](NC(=O)Nc2ccc3c(c2)OCO3)[C@@H](CO)O1)NCc1ccc(Cl)cc1	none
C[C@@H]1CN([C@@H](C)CO)S(=O)(=O)c2ccc(-c3cccnc3)cc2O[C@H]1CN(C)C(=O)C1CCCCC1	none
C[C@@H]1CN([C@@H](C)CO)C(=O)c2cc(NS(=O)(=O)c3ccccc3)ccc2O[C@@H]1CN(C)Cc1ccc2c(c1)OCO2	T cruzi growth-1 102 | T cruzi growth-2 inactive | T cruzi growth-3 inactive | NIH3T3 tox inactive | 3T3 cytotox 2 inactive
Cc1ccc(S(=O)(=O)Nc2ccc3c(c2)C(=O)N([C@H](C)CO)C[C@H](C)[C@@H](CN(C)Cc2ccc4c(c2)OCO4)OCCCC[C@@H](C)O3)cc1	none (no result: IDH1 R132H inh)
COc1ccc(NC(=O)Nc2ccc3c(c2)C(=O)N([C@H](C)CO)C[C@@H](C)[C@@H](CN(C)Cc2ccc4c(c2)OCO4)OCCCC[C@@H](C)O3)cc1	T cruzi growth-1 124 | T cruzi growth-2 100 | T cruzi growth-3 inactive | NIH3T3 tox inactive | 3T3 cytotox 2 37
C[C@H]1CN([C@@H](C)CO)S(=O)(=O)c2ccc(C#CC3CCCC3)cc2O[C@H]1CN(C)S(C)(=O)=O	none
O=C(N[C@@H]1CC[C@H](CCn2cc(-c3ccccc3F)nn2)O[C@@H]1CO)c1ccc2c(c1)OCO2	none
Cc1ccc(NC(=O)COc2ccc(C(=O)Nc3ccc(F)cc3)cc2)cc1	none (no result: T cruzi growth-1, GASC1 inh)
C[C@H]1CCCCO[C@H](CN(C)Cc2ccc3c(c2)OCO3)[C@@H](C)CN([C@@H](C)CO)C(=O)c2cc(NC(=O)Nc3ccc4c(c3)OCO4)ccc2O1	T cruzi growth-1 100 | T cruzi growth-2 99 | T cruzi growth-3 110 | NIH3T3 tox inactive | 3T3 cytotox 2 106
COc1cc(C(c2c[nH]c3ccccc23)c2c[nH]c3ccccc23)c(O)c([N+](=O)[O-])c1	none (no result: T cruzi growth-1, GASC1 inh)
OC[C@H]1[C@H](c2ccc(C#Cc3ccccc3)cc2)[C@H]2CN(Cc3cncnc3)CCCCN21	T cruzi growth-1 104.2 (no result: IDH1 R132H inh) | T cruzi growth-2 107.5 | T cruzi growth-3 inactive | NIH3T3 tox inactive | 3T3 cytotox 2 103.3
C/C=C/c1cnc2c(c1)C(=O)N([C@H](C)CO)C[C@@H](C)[C@@H](CN(C)C(=O)Nc1ccc(F)cc1)O2	none (no result: T cruzi growth-1)
CCC(=O)N1CCCCN2[C@H](CO)[C@@H](c3ccc(C#Cc4ccccc4)cc3)[C@@H]2C1	none (no result: IDH1 R132H inh)
C[C@@H](O)C#Cc1ccc2c(c1)O[C@H](CN(C)Cc1ccncc1)[C@@H](C)CN([C@@H](C)CO)S2(=O)=O	none
CO[C@@H]1CN(C)C(=O)c2cc(NC(=O)C3CCOCC3)ccc2OC[C@@H](C)N(CC2CC2)C[C@@H]1C	T cruzi growth-1 99 | T cruzi growth-2 inactive | T cruzi growth-3 inactive | NIH3T3 tox inactive | 3T3 cytotox 2 inactive
O=S(=O)(Cc1ccccc1)N1CCCCN2[C@@H](CO)[C@@H](c3ccc(-c4cccnc4)cc3)[C@@H]2C1	none (no result: IDH1 R132H inh)
C[C@H]1CN([C@@H](C)CO)C(=O)c2cccc(N(C)C)c2O[C@@H]1CN(C)Cc1ccc(C(F)(F)F)cc1	T cruzi growth-1 103 | T cruzi growth-2 inactive | T cruzi growth-3 inactive | NIH3T3 tox inactive | 3T3 cytotox 2 66
C[C@H](CO)N1C[C@H](C)[C@H](CN(C)C(=O)Cc2ccccc2)OCCCC[C@H](C)Oc2ccc(NS(=O)(=O)c3cn(C)cn3)cc2C1=O	none (no result: IDH1 R132H inh)
OC[C@H]1[C@H](c2ccc(/C=C/c3ccccc3)cc2)[C@@H]2CN(Cc3ccncc3)CCCCN12	T cruzi growth-1 inconclusive (no result: IDH1 R132H inh) | T cruzi growth-2 110 | T cruzi growth-3 inactive | NIH3T3 tox inconclusive | 3T3 cytotox 2 104
C[C@H](CO)N1C[C@H](C)[C@@H](CN(C)C(=O)C2CCCCC2)Oc2cc(-c3ccncc3)ccc2S1(=O)=O	none
C/C=C/c1ccc2c(c1)O[C@H](CN(C)Cc1ccncc1)[C@H](C)CN([C@@H](C)CO)S2(=O)=O	none
C[C@@H]1CN([C@@H](C)CO)C(=O)c2cc(NS(=O)(=O)c3ccc(F)cc3)ccc2O[C@@H]1CN(C)S(=O)(=O)c1cn(C)cn1	none
Cc1ccc(-c2ccccc2[C@@H]2[C@H](C#N)N(C(=O)Cc3cccnc3)[C@H]2CO)cc1	none (no result: T cruzi growth-1, IDH1 R132H inh)
C/C=C/[C@H](CCn1cc([C@H](O)c2ccccc2)nn1)[Si](C)(C)c1ccc(OC)cc1	none (no result: T cruzi growth-1, GASC1 inh)
CCCC#Cc1ccc([C@@H]2[C@@H](CO)N3CCCCN(Cc4cncnc4)C[C@H]23)cc1	none (no result: IDH1 R132H inh)
C/C=C/c1ccc2c(c1)O[C@H](CN(C)C(=O)c1ccccc1)[C@@H](C)CN([C@H](C)CO)S2(=O)=O	none (no result: T cruzi growth-1)
Cc1ccc(S(=O)(=O)N2CC[C@@H]3[C@H](CO)Nc4ccc(Br)cc4[C@@H]32)cc1	T cruzi growth-1 inconclusive (no result: IDH1 R132H inh) | T cruzi growth-2 109 | T cruzi growth-3 inactive | NIH3T3 tox inactive | 3T3 cytotox 2 33
C[C@H](CO)N1C[C@H](C)[C@H](CN(C)Cc2ccc(C(F)(F)F)cc2)Oc2ccc(NC(=O)Cn3cnnn3)cc2C1=O	none
Cc1ccc(S(=O)(=O)Nc2ccc3c(c2)C(=O)N([C@H](C)CO)C[C@H](C)[C@H](CN(C)C(=O)Nc2ccccc2)OCCCC[C@H](C)O3)cc1	T cruzi growth-1 100 | T cruzi growth-2 109 | T cruzi growth-3 inactive | NIH3T3 tox inactive | 3T3 cytotox 2 inactive
O=C(CCN1CCCCC1)N[C@@H]1CC[C@@H](CCNS(=O)(=O)c2ccc(Cl)cc2)O[C@@H]1CO	none
C[C@@H]1CCCCO[C@@H](CN(C)Cc2ccncc2)[C@@H](C)CN([C@@H](C)CO)C(=O)c2cc(NC(=O)C3CCCCC3)ccc2O1	none (no result: IDH1 R132H inh)
COc1ccccc1CN1C[C@H](C)[C@@H](OC)CN(C)C(=O)c2ccc(NC(C)=O)cc2OC[C@@H]1C	none
C[C@H](CO)N1C[C@H](C)[C@H](CN(C)CC2CCCCC2)Oc2ccc(NC(=O)CCC(F)(F)F)cc2C1=O	none (no result: IDH1 R132H inh)
Cc1ccccc1-c1ccc([C@@H]2[C@@H](CO)N3CCCCN(C(=O)Nc4ccc(F)cc4)C[C@@H]23)cc1	none (no result: IDH1 R132H inh)

Screening results from PubChem BioAssay.
